The record followed here is PubChem BioAssay.

As usually defined, the viability is a read-out of living cells in per cent, often relative to untreated cells. What is called inhibition is the drop in the measured response relative to a control, in per cent.

Assay [1] is described as follows: Her2 expression decrease, cell viability multiplex – SKBR3 breast tumor cells, AlphaScreen, ATP viability, primary screen (AID 461;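 active = Her2 level under about 52% in both replicate screens, with viability over 70% of control, limit read from the data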;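 as to Her2 level: lower value means less Her2 protein in the cells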;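 as to viability: percent of carrier control wells set as 100% viability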). The following applies: SKBR3 Her2 protein level, 18-24 h, measured here: SKBR3 viability, ATP luminescence, at 10 µM. Background: Alpha assays give light when donor and acceptor beads are brought close together.
The target in assay [2] is Receptor tyrosine-protein kinase erbB-2 (Homo sapiens) (UniProt P04626). Described as above. The note with it: 18-24 h, at 10 µM, stronger effect = lower value.
Assay [3] can be described thus: reduced viability of SK-BR-3 breast cancer cells – cell-based, 24 h, human, pilot screen (AID 572;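 active = viability at or below 10% of carrier control in both of two separate runs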;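 also: compound exposure lasted between 18 and 24 h rather than exactly 24 h; 100% = carrier-treated control wells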). The following applies: SK-BR-3 viability, CellTiter-Glo luminescence, at 10 µM, stronger effect = lower value. For orientation: ATP-based viability assays read luminescence as a measure of living cells.
The nature of assay [4]: HUVEC growth inhibition – cell-based, human, primary screen (AID 575).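 Also: 100% = median of untreated cell wells with 0.1% DMSO on each plate.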 The note with it: HUVEC proliferation, CellTiter-Glo luminescence, 72 h; at 10 µM; stronger effect = lower value. In a few lines: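 Assay system: primary human umbilical vein endothelial cells / Buffer or medium: endothelial basal medium with 2% FBS plus growth supplements / Compound dosing: one dose, 10 µM final, 0.1% DMSO / Timing: 72 h treatment at 37 °C / Signal: CTG luminescence / Benchmarks: 32 DMSO-only cell-control wells (high), 32 MePR drug-control wells (low) per plate / Plate: collagen-coated 384-well format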

Assay [5] is described as follows: H69AR cell proliferation blockers – human, duplicate replicates, primary screen (AID 580;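 active = viability at or under a set limit in both replicates, limit being median viability minus 3 SD, cut at about 48% in these data, passing the limit was not always enough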;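 also: 100% = mean luminescence of untreated wells and 0% = no signal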). The note with it: H69AR lung tumor cells viability, ATP luminescence, 72 h; at 10 µM; stronger effect = lower value.
The nature of assay [6]: MRP1 drug-resistance reversers in H69AR cells – cell-based, doxorubicin co-treatment, pilot screen (AID 601;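 active = viability loss from added drug above about 55%, and viability with drug at most 40%, in both replicates, limit read from the data, passing the limit was not always enough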). The following applies: CellTiter-Glo, 72 h, at 10 µM; for differential viability (reversal): stronger effect = higher value.
Assay [7] is described as follows: yeast transport mutant growth inhibition pilot in 384-well plates, post-Golgi transport modulator project (AID 636; in the data active = inhibition above about 31%). The following applies: absorbance 615 nm, about 18 h, stronger effect = higher value.
Assay [8] can be described thus: growth suppression of yeast trafficking mutant, preliminary HTS, modulators of trafficking downstream of Golgi apparatus project, 1536-format plate, OD 615 nm (AID 637; in the data active = inhibition above about 30%). The note with it: yeast transport mutant growth, absorbance 615 nm, 18 h; stronger effect = higher value.
The mark [9] stands for this setting: H69AR cells + 2 uM doxorubicin, measured here: viability with 2 uM doxorubicin, stronger effect = lower value.
[10] abbreviates: H69AR cells, compound alone cytotoxicity.

Activity calls are given as the source filed them.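 The calls were made as follows, unless noted: active = viability at or below 30% in both replicate assays; inconclusive = viability at or below 30% in just one of the two assays; inactive = the rest.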

Sequence of Receptor tyrosine-protein kinase erbB-2 (Homo sapiens) (P04626 whole entry, looked up): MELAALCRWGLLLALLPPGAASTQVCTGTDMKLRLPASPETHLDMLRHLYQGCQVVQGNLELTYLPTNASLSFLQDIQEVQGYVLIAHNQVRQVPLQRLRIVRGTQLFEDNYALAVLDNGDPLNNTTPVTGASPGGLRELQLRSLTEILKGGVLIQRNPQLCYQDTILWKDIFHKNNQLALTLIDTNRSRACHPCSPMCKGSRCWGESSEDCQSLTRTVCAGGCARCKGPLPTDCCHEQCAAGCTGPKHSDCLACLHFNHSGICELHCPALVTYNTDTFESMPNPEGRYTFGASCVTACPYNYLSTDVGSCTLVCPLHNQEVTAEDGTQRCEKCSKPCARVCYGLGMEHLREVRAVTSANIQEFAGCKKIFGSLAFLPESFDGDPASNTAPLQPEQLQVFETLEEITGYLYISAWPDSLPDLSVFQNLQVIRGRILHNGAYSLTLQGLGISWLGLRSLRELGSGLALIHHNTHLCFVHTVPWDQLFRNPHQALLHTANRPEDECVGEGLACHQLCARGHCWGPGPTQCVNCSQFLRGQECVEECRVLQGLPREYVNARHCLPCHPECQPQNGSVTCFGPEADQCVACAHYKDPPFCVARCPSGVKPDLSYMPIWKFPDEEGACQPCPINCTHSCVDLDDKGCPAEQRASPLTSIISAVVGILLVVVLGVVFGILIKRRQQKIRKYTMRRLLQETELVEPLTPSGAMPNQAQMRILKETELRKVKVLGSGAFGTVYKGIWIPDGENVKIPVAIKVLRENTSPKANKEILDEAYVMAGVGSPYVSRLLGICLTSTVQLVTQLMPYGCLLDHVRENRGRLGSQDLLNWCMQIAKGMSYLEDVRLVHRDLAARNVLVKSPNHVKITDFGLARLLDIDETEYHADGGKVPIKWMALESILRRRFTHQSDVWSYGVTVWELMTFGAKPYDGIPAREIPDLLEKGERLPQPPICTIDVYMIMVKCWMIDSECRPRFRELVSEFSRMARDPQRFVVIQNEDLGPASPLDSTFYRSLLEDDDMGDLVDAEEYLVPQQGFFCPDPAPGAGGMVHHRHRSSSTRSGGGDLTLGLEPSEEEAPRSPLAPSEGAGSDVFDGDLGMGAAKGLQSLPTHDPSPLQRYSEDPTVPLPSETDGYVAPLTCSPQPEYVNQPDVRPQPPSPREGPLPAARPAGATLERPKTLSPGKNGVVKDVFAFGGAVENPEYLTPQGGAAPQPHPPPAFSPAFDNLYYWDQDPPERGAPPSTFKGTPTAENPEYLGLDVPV

For `O=c1c2c3nc4ccccc4nc3n(CC3CCCO3)c2ncn1CCc1ccccc1` (stereo not given), the viability in assay [1] was 97%; in assay [3], 97% (inactive); in assay [4], 76.2% (inactive); in assay [5], 70.4% (inactive); in assay [6] (setting [9]), 31.8%; in assay [6] (setting [10]), 70.4%. In addition, the Her2 level in assay [2] is 83.5% (inactive). In addition, in assay [6] (H69AR cells + 2 uM doxorubicin), the differential viability (reversal) was 38.6% (inactive). Also, the results for the inhibition in assay [7] and in assay [8] were -6.93% (inactive) and -2.62% (inactive), respectively.

In the case of `COc1ccc(OCC(O)Cn2c(Br)nc3c2c(=O)[nH]c(=O)n3C)cc1` (stereo not given), the viability in assay [1] is 84%; in assay [3], 84% (inactive); in assay [4], 62.8% (inactive); in assay [5] it was 28.5% (active); in assay [6] (setting [9]) it was 57.1%; in assay [6] (setting [10]), 28.5%. Besides, the Her2 level in assay [2] was 72% (inactive). The differential viability (reversal) in assay [6] (H69AR cells + 2 uM doxorubicin) was -28.6% (inactive). For the same molecule, the inhibition in assay [7] is -4.4% (inactive); in assay [8] it was 10.7% (inactive).

As to `CCOC(=O)Cn1c(=N)n(CCOc2cccc(C)c2)c2ccccc21`, the viability was 121% in assay [1]; 121% (inactive) in assay [3]; 99.6% (inactive) in assay [4]; 85.9% (inactive) in assay [5]; 84.9% in assay [6] (setting [9]); 85.9% in assay [6] (setting [10]). In addition, the Her2 level in assay [2] is 106% (inactive). Also, the differential viability (reversal) in assay [6] (H69AR cells + 2 uM doxorubicin) is 1% (inactive). Also, the inhibition in assay [7] is -6.67% (inactive); in assay [8], -0.79% (inactive).

Regarding `Cc1ccc2c(c1)-c1cc(C)nn1C(c1ccc3c(c1)OCO3)N2` (stereo not given), the viability in assay [1] was 100%; in assay [3], 100% (inactive); in assay [4], 54% (inactive); in assay [5], 87.2% (inactive); in assay [6] (setting [9]), 98.4%; in assay [6] (setting [10]) it was 87.2%. The Her2 level in assay [2] is 100% (inactive). Further, the differential viability (reversal) in assay [6] (H69AR cells + 2 uM doxorubicin) was -11.2% (inactive). Moreover, the inhibition is -2.76% (inactive) in assay [7] and -3.55% (inactive) in assay [8].

As to `CC(C)OC(=O)CN1C(=O)C(C)(C)Oc2ccc(C(=O)NC3CC3)cc21`, the viability in assay [1] was 96%; in assay [3] it was 96% (inactive); in assay [4] it was 93.1% (inactive); in assay [5], 91.6% (inactive); in assay [6] (setting [9]), 94.3%; in assay [6] (setting [10]), 91.6%. For the same molecule, in assay [2], the Her2 level is 92.5% (inactive). Also, in assay [6] (H69AR cells + 2 uM doxorubicin), the differential viability (reversal) is -2.77% (inactive). The inhibition in assay [7] is -3.2% (inactive); in assay [8] it was 1.94% (inactive).

On to `CCOC(=O)c1ccc2nc(C)c3c(c2c1)OC(C)C3` (stereo not given), for which the viability was 92% in assay [1]; 92% (inactive) in assay [3]; 97.1% (inactive) in assay [4]; 87.9% (inactive) in assay [5]; 76.9% in assay [6] (setting [9]); 87.9% in assay [6] (setting [10]). For the same molecule, the Her2 level in assay [2] was 124% (inactive). The differential viability (reversal) in assay [6] (H69AR cells + 2 uM doxorubicin) is 11% (inactive). For the same molecule, the inhibition is -2.6% (inactive) in assay [7] and -5.67% (inactive) in assay [8].

Turning to `Cc1noc(C)c1S(=O)(=O)N1CCC(C(=O)Nc2ccccn2)CC1`, the viability in assay [1] was 98%; in assay [3], 98% (inactive); in assay [4], 105% (inactive); in assay [5] it was 89.5% (inactive); in assay [6] (setting [9]), 83.3%; in assay [6] (setting [10]) it was 89.5%. The Her2 level in assay [2] is 81% (inactive). Further, in assay [6] (H69AR cells + 2 uM doxorubicin), the differential viability (reversal) was 6.2% (inactive). In addition, the inhibition in assay [7] was -2.11% (inactive); in assay [8], 0.48% (inactive).

For the molecule `Cc1cccc(-n2ccnc2SCC(=O)Nc2cc(C)on2)c1`, the viability in assay [1] is 96%; in assay [3], 96% (inactive); in assay [4] it was 96.3% (inactive); in assay [5], 99.1% (inactive); in assay [6] (setting [9]), 80.4%; in assay [6] (setting [10]), 99.1%. The Her2 level in assay [2] is 102% (inactive). Moreover, the differential viability (reversal) in assay [6] (H69AR cells + 2 uM doxorubicin) is 18.6% (inactive). In addition, the inhibition in assay [7] was 0.79% (inactive); in assay [8] it was -4.91% (inactive).

In the case of `O=C(CCCC(=O)OCC(=O)NC1CCCC1)Nc1ccccn1`, the viability is 95.5% in assay [1]; 95.5% (inactive) in assay [3]; 98.1% (inactive) in assay [4]; 96.9% (inactive) in assay [5]; 103% in assay [6] (setting [9]); 96.9% in assay [6] (setting [10]). Further, the Her2 level in assay [2] is 88% (inactive). Further, the differential viability (reversal) in assay [6] (H69AR cells + 2 uM doxorubicin) is -6.12% (inactive). Also, the results for the inhibition in assay [7] and in assay [8] were -6.8% (inactive) and 3.28% (inactive), respectively.

On to `CC(=O)c1cccc(NC(=O)c2ccc(NS(C)(=O)=O)cc2)c1`, for which the viability in assay [1] is 118%; in assay [3], 118% (inactive); in assay [4], 97.7% (inactive); in assay [5], 83.6% (inactive); in assay [6] (setting [9]) it was 85%; in assay [6] (setting [10]), 83.6%. In addition, the Her2 level in assay [2] was 80.5% (inactive). Also, the differential viability (reversal) in assay [6] (H69AR cells + 2 uM doxorubicin) is -1.39% (inactive). The results for the inhibition in assay [7] and in assay [8] were -3.95% (inactive) and 1.75% (inactive), respectively.

With `Cc1ccc(N2CCN(C(=O)c3ccccc3Br)CC2)c(C)c1`, the viability was 110% in assay [1]; 110% (inactive) in assay [3]; 93% (inactive) in assay [4]; 89.2% (inactive) in assay [5]; 78.6% in assay [6] (setting [9]); 89.2% in assay [6] (setting [10]). Also, the Her2 level in assay [2] is 72% (inactive). Besides, in assay [6] (H69AR cells + 2 uM doxorubicin), the differential viability (reversal) was 10.5% (inactive). In addition, the inhibition is -5.6% (inactive) in assay [7] and 0.16% (inactive) in assay [8].

As to `O=C(O)c1cc(Cl)c(Cl)cc1C(=O)N1CCCC1`, the viability in assay [1] was 97.5%; in assay [3], 97.5% (inactive); in assay [4], 87.2% (inactive); in assay [5], 98.7% (inactive); in assay [6] (setting [9]) it was 101%; in assay [6] (setting [10]), 98.7%. Also, the Her2 level in assay [2] is 100% (inactive). Besides, the differential viability (reversal) in assay [6] (H69AR cells + 2 uM doxorubicin) is -2.26% (inactive). Also, the inhibition in assay [7] is -1.79% (inactive); in assay [8], -1.17% (inactive).

As to `CCCCNS(=O)(=O)c1ccc(OC)c2ncccc12`, the viability is 102% in assay [1]; 102% (inactive) in assay [3]; 102% (inactive) in assay [4]; 90% (inactive) in assay [5]; 89.7% in assay [6] (setting [9]); 90% in assay [6] (setting [10]). In assay [2], the Her2 level was 108% (inactive). In addition, the differential viability (reversal) in assay [6] (H69AR cells + 2 uM doxorubicin) is 0.295% (inactive). The inhibition in assay [7] is -4.32% (inactive); in assay [8], -3.33% (inactive).

For `O=C(O)c1ccc(COc2c(F)c(F)cc(F)c2F)cc1`, the viability in assay [1] is 114%; in assay [3] it was 114% (inactive); in assay [4] it was 101% (inactive); in assay [5], 103% (inactive); in assay [6] (setting [9]), 102%; in assay [6] (setting [10]), 103%. In addition, the Her2 level in assay [2] was 93.5% (inactive). In assay [6] (H69AR cells + 2 uM doxorubicin), the differential viability (reversal) is 0.99% (inactive). Further, the values for the inhibition in assay [7] and in assay [8] were -5.73% (inactive) and -0.79% (inactive), respectively.
